Measurements pooled from the literature.
Effect on: cell growth or viability

| Compound | cell line | technique | time | quantity | value |
| --- | --- | --- | --- | --- | --- |
| CC(=O)OC1c2c(ccc3ccc(=O)oc23)OC(C)(C)C1OC(=O)C(C)(O)C(C)O (centres unmarked) | HCT-116 | WST-1 | – | IC50 | 16.1 µM |
| COc1cc2c(OC)nc3c4cc5c(cc4cc(OC(C)=O)c3c2cc1OC)OCO5 | HCT-116 | MTT | – | GI50 | 1.3 µM |
| COC(=O)c1c(C)ncn1CC(c1c[nH]c2cc(Br)ccc12)c1c[nH]c2cc(Br)ccc12 | DH82 | MTS | 24 h | CC50 | > 20 µM |
| C/C=C(/C)C(=O)O[C@@H]1[C@H](OC(C)=O)c2c(ccc3ccc(=O)oc23)OC1(C)C | HCT-116 | WST-1 | – | IC50 | 55.8 µM |
| COc1cc2c(OC)nc3c4cc5c(cc4cc(OCCN4CCC(N6CCCCC6)CC4)c3c2cc1OC)OCO5 | HCT-116 | MTT | – | GI50 | 11 µM |
| COC(=O)[C@]1(O)C[C@@H](O)[C@@H](O)[C@H](OC(=O)/C=C/c2ccc(O)c(O)c2)C1 | HCT-116 | WST-1 | – | IC50 | 30.8 µM |
| COc1ccc(S(=O)(=O)ON=C2C=C(C)C(=O)C(C)=C2)cc1 | HCT-116 | – | – | CC50 | 7.4 µM |
| CCc1ncn(CC(c2c[nH]c3ccc(C)cc23)c2c[nH]c3ccc(C)cc23)c1C(=O)OC | DH82 | MTS | 24 h | CC50 | > 20 µM |
| O=c1[nH]cc(F)c(=O)[nH]1 | AGS | crystal violet | 72 h | CC50 | 769 µM |
| CC[C@H](C)C(=O)O[C@H]1C[C@H](O)C=C2C=C[C@H](C)[C@H](CC[C@@H](O)C[C@@H](O)CC(=O)O)[C@H]21 | HCT-116 | SRB | 72 h | IC50 | 3.52 µM |
| CCOC(=O)c1c(C)ncn1CC(c1cn(C)c2ccc([N+](=O)[O-])cc12)c1cn(C)c2ccc([N+](=O)[O-])cc12 | DH82 | MTS | 24 h | CC50 | > 20 µM |
